Data taken from ChEMBL document CHEMBL4229530, “5-Adamantan thiadiazole-based thiazolidinones as antimicrobial agents. Design, synthesis, molecular docking and evaluation” (2018).
Converted amounts (≈) assume the structure as drawn.

Key:
[1] = tested on: Escherichia coli; experiment: Antibacterial activity against Escherichia coli ATCC 35210 after 24 hrs by INT dye based microdilution assay; format: functional; settings: ATCC 35210, 24 h
Method in brief: (§1)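 Broth microdilution in tryptic soy broth: overnight bacterial culture adjusted to 1×10^5 CFU/mL, 1.0×10^4 CFU per well; compounds dissolved in 5% DMSO, tested at 0.001-1.0 mg/ml; 24 h at 37°C. Streptomycin and ampicillin as positive controls, 5% DMSO as negative control; duplicate, repeated three times.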

[2] = tested on: Aspergillus ochraceus; experiment: Antifungal activity against Aspergillus ochraceus ATCC 12066 after 72 hrs by serial dilution assay; format: functional; settings: ATCC 12066, 72 h
Method in brief: (§2)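 Modified microdilution: fungal spores washed off malt agar with sterile 0.85% saline plus 0.1% Tween 80, adjusted to about 1.0×10^5 per 100 µL well. Compounds in 5% DMSO (0.001-1.0 mg/ml) in malt broth; 72 h at 28°C on rotary shaker (160 rpm). MIC is lowest concentration without visible growth under binocular microscope. Bifonazole and ketoconazole controls (1-3500 µg/mL); three independent experiments in duplicate.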

[3] = tested on: Pseudomonas aeruginosa; experiment: Antibacterial activity against Pseudomonas aeruginosa ATCC 27853 after 24 hrs by INT dye based microdilution assay; format: functional; settings: ATCC 27853, 24 h; method in brief: as §1
[4] = tested on: Escherichia coli; experiment: Antibacterial activity against drug-resistant Escherichia coli after 24 hrs by INT dye based microdilution assay; format: functional
Method in brief: (§3)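 Broth microdilution in tryptic soy broth. Overnight culture adjusted to 1×10^5 CFU/mL, giving 1.0×10^4 CFU per well. Compounds dissolved in 5% DMSO and tested at 0.001-1.0 mg/ml. Plates incubated 24 h at 37°C. INT (0.2 mg/mL) then added, with 30 min at 37°C. Duplicate, repeated three times.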

[5] = tested on: Enterobacter cloacae; experiment: Antibacterial activity against Enterobacter cloacae after 24 hrs by INT dye based microdilution assay; format: functional; method in brief: as §1
[6] = tested on: Bacillus cereus; experiment: Antibacterial activity against Bacillus cereus after 24 hrs by INT dye based microdilution assay; format: functional; method in brief: as §1
[7] = tested on: Penicillium verrucosum; experiment: Antifungal activity against Penicillium cyclopium var verucosum after 72 hrs by serial dilution assay; format: functional; method in brief: as §2
[8] = tested on: Salmonella typhimurium; experiment: Antibacterial activity against Salmonella typhimurium ATCC 13311 after 24 hrs by INT dye based microdilution assay; format: functional, Salmonella enterica subsp. enterica serovar Typhimurium; settings: Salmonella enterica, ATCC 13311, 24 h; method in brief: as §1
[9] = tested on: Staphylococcus aureus; experiment: Antibacterial activity against Staphylococcus aureus ATCC 6538 after 24 hrs by INT dye based microdilution assay; format: functional; settings: ATCC 6538, 24 h; method in brief: as §1
[10] = tested on: Aspergillus fumigatus; experiment: Antifungal activity against Aspergillus fumigatus isolate 1022 after 72 hrs by serial dilution assay; format: functional; settings: isolate 1022, 72 h; method in brief: as §2
[11] = tested on: Aspergillus niger; experiment: Antifungal activity against Aspergillus niger ATCC 6275 after 72 hrs by serial dilution assay; format: functional; settings: ATCC 6275, 72 h; method in brief: as §2
[12] = tested on: Talaromyces funiculosus; experiment: Antifungal activity against Penicillium funiculosum ATCC 36839 after 72 hrs by serial dilution assay; format: functional; settings: ATCC 36839, 72 h; method in brief: as §2
[13] = tested on: Trichoderma viride; experiment: Antifungal activity against Trichoderma viride IAM 5061 after 72 hrs by serial dilution assay; format: functional; settings: IAM 5061, 72 h; method in brief: as §2
[14] = tested on: Pseudomonas aeruginosa; experiment: Antibacterial activity against drug-resistant Pseudomonas aeruginosa after 24 hrs by INT dye based microdilution assay; format: functional; method in brief: as §3
[15] = tested on: Penicillium ochrochloron; experiment: Antifungal activity against Penicillium ochrochloron ATCC 9112 after 72 hrs by serial dilution assay; format: functional; settings: ATCC 9112, 72 h; method in brief: as §2
[16] = tested on: Micrococcus flavus; experiment: Antibacterial activity against Micrococcus flavus ATCC 10240 after 24 hrs by INT dye based microdilution assay; format: functional; settings: ATCC 10240, 24 h; method in brief: as §1
[17] = tested on: Aspergillus versicolor; experiment: Antifungal activity against Aspergillus versicolor ATCC 11730 after 72 hrs by serial dilution assay; format: functional; settings: ATCC 11730, 72 h; method in brief: as §2
[18] = tested on: Staphylococcus aureus; experiment: Antibacterial activity against methicillin-resistant Staphylococcus aureus after 24 hrs by INT dye based microdilution assay; format: functional; method in brief: as §3
[19] = tested on: Listeria monocytogenes; experiment: Antibacterial activity against Listeria monocytogenes NCTC 7973 after 24 hrs by INT dye based microdilution assay; format: functional; settings: NCTC 7973, 24 h; method in brief: as §1

Row | SMILES | MIC [1] [µM] | MIC [2] [µM] | MIC [3] [µM] | MIC [4] [µM] | MIC [5] [µM] | MIC [6] [µM] | MIC [7] [µM] | MIC [8] [µM] | MIC [9] [µM] | MIC [10] [µM] | MIC [11] [µM] | MIC [12] [µM] | MIC [13] [µM] | MIC [14] [µM] | MIC [15] [µM] | MIC [16] [µM] | MIC [17] [µM] | MIC [18] [µM] | MIC [19] [µM]
1 | O=C1N/C(=N\c2nnc(C34CC5CC(CC(C5)C3)C4)s2)S/C1=C/c1cccc(Cl)c1Cl | 0.244 (≈ 0.12 µg/mL) | 163 (≈ 80.1 µg/mL) | 122 (≈ 60 µg/mL) | 0.183 (≈ 0.09 µg/mL) | 244 (≈ 120 µg/mL) | 244 (≈ 120 µg/mL) | 0.163 (≈ 0.0801 µg/mL) | 122 (≈ 60 µg/mL) | 0.244 (≈ 0.12 µg/mL) | 163 (≈ 80.1 µg/mL) | 163 (≈ 80.1 µg/mL) | 326 (≈ 160 µg/mL) | 163 (≈ 80.1 µg/mL) | 183 (≈ 90 µg/mL) | 163 (≈ 80.1 µg/mL) | 244 (≈ 120 µg/mL) | 163 (≈ 80.1 µg/mL) | 0.183 (≈ 0.09 µg/mL) | 244 (≈ 120 µg/mL)
2 | O=C1N/C(=N\c2nnc(C34CC5CC(CC(C5)C3)C4)s2)S/C1=C/c1ccc(F)cc1 | 0.295 (≈ 0.13 µg/mL) | 90.9 (≈ 40 µg/mL) | 295 (≈ 130 µg/mL) | 0.295 (≈ 0.13 µg/mL) | 148 (≈ 65 µg/mL) | 295 (≈ 130 µg/mL) | 0.182 (≈ 0.0801 µg/mL) | 295 (≈ 130 µg/mL) | 0.147 (≈ 0.065 µg/mL) | 90.9 (≈ 40 µg/mL) | 182 (≈ 80.2 µg/mL) | 90.9 (≈ 40 µg/mL) | 182 (≈ 80.2 µg/mL) | 295 (≈ 130 µg/mL) | 90.9 (≈ 40 µg/mL) | 295 (≈ 130 µg/mL) | 90.9 (≈ 40 µg/mL) | 0.295 (≈ 0.13 µg/mL) | 295 (≈ 130 µg/mL)
3 | CN(C)c1ccc(/C=C2/S/C(=N/c3nnc(C45CC6CC(CC(C6)C4)C5)s3)NC2=O)cc1 | 0.139 (≈ 0.0648 µg/mL) | 150 (≈ 69.8 µg/mL) | 69.5 (≈ 32.4 µg/mL) | 0.0751 (≈ 0.035 µg/mL) | 139 (≈ 64.8 µg/mL) | 139 (≈ 64.8 µg/mL) | 0.301 (≈ 0.14 µg/mL) | 69.5 (≈ 32.4 µg/mL) | 0.139 (≈ 0.0648 µg/mL) | 301 (≈ 140 µg/mL) | 150 (≈ 69.8 µg/mL) | 150 (≈ 69.8 µg/mL) | 301 (≈ 140 µg/mL) | 150 (≈ 70.1 µg/mL) | 150 (≈ 69.8 µg/mL) | 139 (≈ 64.8 µg/mL) | 150 (≈ 69.8 µg/mL) | 0.15 (≈ 0.0701 µg/mL) | 69.5 (≈ 32.4 µg/mL)
4 | O=C1N/C(=N\c2nnc(C34CC5CC(CC(C5)C3)C4)s2)S/C1=C/c1c(F)cccc1F | 0.0436 (≈ 0.02 µg/mL) | 393 (≈ 180 µg/mL) | 43.6 (≈ 20 µg/mL) | 0.393 (≈ 0.18 µg/mL) | 21.8 (≈ 10 µg/mL) | 43.6 (≈ 20 µg/mL) | 0.393 (≈ 0.18 µg/mL) | 43.6 (≈ 20 µg/mL) | 0.0436 (≈ 0.02 µg/mL) | 393 (≈ 180 µg/mL) | 393 (≈ 180 µg/mL) | 393 (≈ 180 µg/mL) | 393 (≈ 180 µg/mL) | 393 (≈ 180 µg/mL) | 393 (≈ 180 µg/mL) | 43.6 (≈ 20 µg/mL) | 393 (≈ 180 µg/mL) | 0.393 (≈ 0.18 µg/mL) | 21.8 (≈ 10 µg/mL)
5 | O=C1N/C(=N\c2nnc(C34CC5CC(CC(C5)C3)C4)s2)S/C1=C/c1ccccc1 | 0.0947 (≈ 0.04 µg/mL) | 47.5 (≈ 20.1 µg/mL) | 94.7 (≈ 40 µg/mL) | 0.0236 (≈ 0.00997 µg/mL) | 94.7 (≈ 40 µg/mL) | 94.7 (≈ 40 µg/mL) | 0.095 (≈ 0.0401 µg/mL) | 23.6 (≈ 9.97 µg/mL) | 0.0473 (≈ 0.02 µg/mL) | 47.5 (≈ 20.1 µg/mL) | 95 (≈ 40.1 µg/mL) | 47.5 (≈ 20.1 µg/mL) | 47.5 (≈ 20.1 µg/mL) | 47.3 (≈ 20 µg/mL) | 47.5 (≈ 20.1 µg/mL) | 94.7 (≈ 40 µg/mL) | 95 (≈ 40.1 µg/mL) | 0.0473 (≈ 0.02 µg/mL) | 94.7 (≈ 40 µg/mL)
6 | O=C1N/C(=N\c2nnc(C34CC5CC(CC(C5)C3)C4)s2)S/C1=C/c1ccc(Cl)cc1Cl | 0.163 (≈ 0.0801 µg/mL) | 81.4 (≈ 40 µg/mL) | 163 (≈ 80.1 µg/mL) | 0.0203 (≈ 0.00998 µg/mL) | 163 (≈ 80.1 µg/mL) | 163 (≈ 80.1 µg/mL) | 0.0814 (≈ 0.04 µg/mL) | 81.5 (≈ 40.1 µg/mL) | 0.0203 (≈ 0.00998 µg/mL) | 81.4 (≈ 40 µg/mL) | 81.4 (≈ 40 µg/mL) | 163 (≈ 80.1 µg/mL) | 81.4 (≈ 40 µg/mL) | 163 (≈ 80 µg/mL) | 163 (≈ 80.1 µg/mL) | 163 (≈ 80.1 µg/mL) | 163 (≈ 80.1 µg/mL) | 0.0814 (≈ 0.04 µg/mL) | 163 (≈ 80.1 µg/mL)
7 | CC1(C)S[C@@H]2[C@H](NC(=O)[C@H](N)c3ccccc3)C(=O)N2[C@H]1C(=O)O [AMPICILLIN] | 0.372 (≈ 0.13 µg/mL) | – | 744 (≈ 260 µg/mL) | 1.24 (≈ 0.433 µg/mL) | 248 (≈ 86.7 µg/mL) | 248 (≈ 86.7 µg/mL) | – | 248 (≈ 86.7 µg/mL) | 0.248 (≈ 0.0867 µg/mL) | – | – | – | – | 1240 (≈ 433 µg/mL) | – | 248 (≈ 86.7 µg/mL) | – | – | 372 (≈ 130 µg/mL)
